From ChEMBL document CHEMBL4354869, “pH-Dependent Grafting of Cancer Cells with Antigenic Epitopes Promotes Selective Antibody-Mediated Cytotoxicity” (J Med Chem, 2020)
Calls of active or inactive are those of the source. No cut-off for these calls is given here.

Tests used:
[1] = system: MDA-MB-231; assay: (§1) Induction of antibody dependent cytotoxicity against human MDA-MB-231 cells assessed as increase in cell lysis at 0.1 uM incubated for 5 mins at pH 6 followed by compound washout prior to anti-FITC antibody addition for 30 mins and subsequent human PBMC addition at 50:1 effector to target ratio measured after 4 hrs by LDH release assay relative to pH 7.4; type: functional
Outline: (§2)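 150000 target cells (MDA-MB-231; also LnCap, SK-OV-3 with haNK) treated with conjugate 5 min at 37 °C, pH 7.4 or 6.0, washed, 25 μg/mL anti-FITC rabbit polyclonal 30 min 4 °C, then 4 h at 37 °C with PBMCs at 50:1 (RPMI) or haNK at 5:1 (MEMα). LDH release; % lysis relative to antibody-only pH 7.4 cells; mean ± SEM, n = 3–12.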

[2] = system: Lipid bilayer; assay: Binding affinity to POPC large unilamellar vesicle at 1:300 ratio measured after 30 mins at pH 5 to 7.4 by tryptophan fluorescence spectroscopic analysis
Outline: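 Peptide (7 μM final, from 20 μM stock in 5 mM sodium phosphate pH 8.0) with extruded 100 nm POPC LUVs at 1:300; pH set with HCl, 30 min RT before tryptophan emission spectra were recorded.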

[3] = system: MDA-MB-231; assay: as §1, with “induction of” for “increase in”, “up to 1” for “at 0.1”, “6 to 7.4” for “6”, “haNK cell” for “PBMC”, “5:1” for “50:1”, “assay” for “assay relative to pH 7.4”; type: functional, cell-based; outline: as §2
[4] = system: MDA-MB-231; assay: (§3) Induction of antibody dependent cytotoxicity against human MDA-MB-231 cells assessed as cell lysis at > 0.1 uM incubated for 5 mins at pH 6 followed by compound washout prior to anti-FITC antibody addition for 30 mins and subsequent human PBMC addition at 50:1 effector to target ratio measured after 4 hrs by LDH release assay; type: functional, cell-based; outline: as §2
[5] = system: LNCaP; assay: (§4) Induction of antibody dependent cytotoxicity against human LNCAP cells assessed as induction of cell lysis at 1 uM incubated for 5 mins at pH 6 to 7.4 followed by compound washout prior to anti-FITC antibody addition for 30 mins and subsequent human haNK cell addition at 5:1 effector to target ratio measured after 4 hrs by LDH release assay; type: functional, cell-based; outline: as §2
[6] = system: MDA-MB-231; assay: Induction of opsonization in human MDA-MB-231 cells assessed as increase in recruitment of anti-FITC antibody to cell surface at 1 uM measured after 5 to 10 mins at pH 6 by Alexa Fluor 647 conjugated anti-FITC antibody based flow cytometry relative to pH 7.4; type: functional
Outline: (§5)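 Cells in suspension (350000 MDA-MB-231) given 1 μM pH-adjusted conjugate for 5 or 10 min at 37 °C, pH 7.4 or 6.0, washed, then Alexa Fluor 647 anti-FITC mouse mAb in PBS/10% FBS 30 min at 4 °C, PFA-fixed. Flow cytometry, ≥3000 events; fold over pH 7.4 antibody-only cells; mean ± SEM, n = 3.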

[7] = system: MDA-MB-231; assay: Induction of opsonization in human MDA-MB-231 cells assessed as increase in recruitment of anti-FITC antibody to cell surface at 1 uM measured after 5 to 10 mins at pH 6 to 7.4 by Alexa Fluor 647 conjugated anti-FITC antibody based flow cytometry; type: functional; outline: as §5
[8] = system: MDA-MB-231; assay: Induction of opsonization in human MDA-MB-231 cells assessed as increase in recruitment of anti-FITC antibody to cell surface at 1 uM measured after 5 mins at pH 6 to 7.4 by Alexa Fluor 647 conjugated anti-FITC antibody based immunofluorescence microscopic analysis; type: functional
Outline: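 Adherent MDA-MB-231 on poly-L-lysine coverslips given 1 μM conjugate for 5 min, 37 °C, pH 7.4 or 6.0, methanol-fixed, then Alexa Fluor 647 anti-FITC rabbit polyclonal at 30 μg/mL for 1 h at 37 °C, Hoechst nuclear stain; fluorescence microscopy, 20× objective.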

[9] = system: MDA-MB-231; assay: as §4, with “against human MDA-MB-231 cells assessed” for “against human LNCAP cells assessed”, “lysis at > 1 uM” for “lysis at 1 uM”; type: functional, cell-based; outline: as §2
[10] = system: SK-OV-3; assay: as §4, with “SKOV3” for “LNCAP”; type: functional, cell-based; outline: as §2
[11] = system: MDA-MB-231; assay: as §3, with “at” for “at >”, “assay relative to control” for “assay”; type: functional; outline: as §2

- Activity [2]: Active
SMILES: CC[C@H](C)[C@H](NC(=O)[C@@H]1CCCN1C(=O)[C@H](CC(N)=O)NC(=O)[C@H](CCC(N)=O)NC(=O)[C@H](CCC(=O)O)NC(=O)[C@H](CSC1CC(=O)N(CCC(=O)NOCCOCCOCCOCCOCCOCCOCCOCCOCCOCCOCCOCCC(=O)NCCCNC(=O)c2ccc(-c3c4ccc(=O)cc-4oc4cc(O)ccc34)c(C(=O)O)c2)C1=O)NCC(N)=O)C(=O)N[C@@H](Cc1ccc(O)cc1)C(=O)N[C@@H](Cc1c[nH]c2ccccc12)C(=O)N[C@@H](C)C(=O)N[C@@H](CCCNC(=N)N)C(=O)N[C@@H](Cc1ccc(O)cc1)C(=O)N[C@@H](C)C(=O)N[C@@H](CC(=O)O)C(=O)N[C@@H](Cc1c[nH]c2ccccc12)C(=O)N[C@@H](CC(C)C)C(=O)N[C@@H](Cc1ccccc1)C(=O)N[C@H](C(=O)N[C@H](C(=O)N1CCC[C@H]1C(=O)N[C@@H](CC(C)C)C(=O)N[C@@H](CC(C)C)C(=O)N[C@@H](CC(C)C)C(=O)N[C@@H](CC(C)C)C(=O)N[C@@H](CC(=O)O)C(=O)N[C@@H](CC(C)C)C(=O)N[C@@H](C)C(=O)N[C@@H](CC(C)C)C(=O)N[C@@H](CC(C)C)C(=O)N[C@H](C(=O)N[C@@H](CC(=O)O)C(=O)N[C@@H](C)C(=O)N[C@@H](CC(=O)O)C(=O)N[C@@H](CCC(=O)O)C(=O)NCC(=O)N[C@H](C(=O)NCC(N)=O)[C@@H](C)O)C(C)C)[C@@H](C)O)[C@@H](C)O (stereo partly specified)
- fold change (FC) [1]: 2
- Activity [3]: Active
- Activity [4]: inactive
- Activity [5]: Active
- fold change (FC) [6]: 5.4
- Activity [7]: Active
- Activity [8]: Active
- Activity [9]: inactive
- Activity [10]: Active
- Activity [11]: 40%
